Measured values from ChEMBL document CHEMBL1138692 (Bioorg Med Chem Lett, 2004).

How the values were obtained:
MT4 [1] = assay: Antiviral activity against PI resistant virus D545701 was determined in MT-4 cell line; format: functional, cell-based; settings: Homo sapiens
Procedure, shortened: (§1)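 Antiviral IC50 measured in MT4 cells infected with the named HIV strain: wild-type HXB2, or the multi-PI-resistant EP13 or D545701.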

MT4 [2] = assay: Antiviral activity against PI resistant virus EP13 was determined in MT-4 cell line; format: functional, cell-based; settings: Homo sapiens; procedure, shortened: as §1
MT4 [3] = assay: Antiviral activity against wild-type HIV virus (HXB2) was determined in MT-4 cell line; format: functional, cell-based; settings: Homo sapiens; procedure, shortened: as §1
[4] = molecular target: Human immunodeficiency virus type 1 protease (Human immunodeficiency virus 1, UniProt Q72874); assay: Inhibition of HIV-1 Protease activity
MT4 [5] = assay: Antiviral activity against PI resistant virus D545701 in MT-4 cell line; format: functional, cell-based; settings: Homo sapiens; procedure, shortened: as §1
MT4 [6] = assay: Antiviral activity against wild-type HIV virus (HXB2) in MT-4 cell line; format: functional, cell-based; settings: Homo sapiens; procedure, shortened: as §1
MT4 [7] = assay: Antiviral activity against PI resistant virus EP13 in MT-4 cell line; format: functional, cell-based; settings: Homo sapiens; procedure, shortened: as §1
[8] = Oral bioavailability in rat; format: ADME, organism-based; settings: in vivo
[9] = Half life period in rat; format: ADME, organism-based; settings: in vivo

Compound: CC(C)CN(C[C@@H](O)[C@H](Cc1ccccc1)NC(=O)O[C@H]1CCOC1)S(=O)(=O)c1ccc(N)cc1
- IC50 (MT4 [1]): > 1000 nM
- IC50 (MT4 [2]): 440 nM
- IC50 (MT4 [3]): 130 nM
- Ki [4]: 0.057 nM

Compound: COC(=O)NCCCCCC(C)(C)CN(C[C@@H](O)[C@H](Cc1ccccc1)NC(=O)O[C@H]1CO[C@H]2OCC[C@H]21)S(=O)(=O)c1ccc2c(c1)OCO2
- IC50 (MT4 [1]): 65 nM
- IC50 (MT4 [2]): 46 nM
- IC50 (MT4 [3]): 5.5 nM
- Ki [4]: 0.00012 nM

Compound: COC(=O)NCCCC(C)(C)CN(C[C@@H](O)[C@H](Cc1ccccc1)NC(=O)O[C@H]1CO[C@H]2OCC[C@H]21)S(=O)(=O)c1cccc(N)c1
- IC50 (MT4 [1]): 100 nM
- IC50 (MT4 [2]): 36 nM
- IC50 (MT4 [3]): 18 nM
- Ki [4]: 0.00021 nM

Compound: COC(=O)NCCCC(C)(C)CN(C[C@@H](O)[C@H](Cc1ccccc1)NC(=O)O[C@H]1CO[C@H]2OCC[C@H]21)S(=O)(=O)c1ccc2c(c1)OCO2
- IC50 (MT4 [1]): 66 nM
- IC50 (MT4 [2]): 38 nM
- IC50 (MT4 [3]): 4.7 nM
- Ki [4]: 0.00052 nM

Compound: CC(C)(CCCN)CN(C[C@@H](O)[C@H](Cc1ccccc1)NC(=O)O[C@H]1CO[C@H]2OCC[C@H]21)S(=O)(=O)c1ccc2c(c1)OCO2
- IC50 (MT4 [5]): 730 nM
- IC50 (MT4 [6]): 370 nM
- IC50 (MT4 [7]): 540 nM

Compound: CC(=O)NCCCC(C)(C)CN(C[C@@H](O)[C@H](Cc1ccccc1)NC(=O)O[C@H]1CO[C@H]2OCC[C@H]21)S(=O)(=O)c1ccc2c(c1)OCO2
- IC50 (MT4 [1]): 120 nM
- IC50 (MT4 [2]): 30 nM
- IC50 (MT4 [3]): 23 nM

Compound: CNC(=O)NCCCC(C)(C)CN(C[C@@H](O)[C@H](Cc1ccccc1)NC(=O)O[C@H]1CO[C@H]2OCC[C@H]21)S(=O)(=O)c1ccc2c(c1)OCO2
- IC50 (MT4 [1]): 200 nM
- IC50 (MT4 [2]): 110 nM
- IC50 (MT4 [3]): 38 nM

Compound: CC(C)(CCCNS(C)(=O)=O)CN(C[C@@H](O)[C@H](Cc1ccccc1)NC(=O)O[C@H]1CO[C@H]2OCC[C@H]21)S(=O)(=O)c1ccc2c(c1)OCO2
- IC50 (MT4 [1]): 150 nM
- IC50 (MT4 [2]): 47 nM
- IC50 (MT4 [3]): 33 nM

Compound: COC(=O)NCCC(C)(C)CN(C[C@@H](O)[C@H](Cc1ccccc1)NC(=O)O[C@H]1CO[C@H]2OCC[C@H]21)S(=O)(=O)c1ccc2c(c1)OCO2
- IC50 (MT4 [1]): 40 nM
- IC50 (MT4 [2]): 22 nM
- IC50 (MT4 [3]): 1.4 nM
- Ki [4]: 0.00016 nM

Compound: COC(=O)NCCCCC(C)(C)CN(C[C@@H](O)[C@H](Cc1ccccc1)NC(=O)O[C@H]1CO[C@H]2OCC[C@H]21)S(=O)(=O)c1ccc2c(c1)OCO2
- bioavailability [8]: 20%
- half-life [9]: 1.3 h
- IC50 (MT4 [1]): 9.2 nM
- IC50 (MT4 [2]): 15 nM
- IC50 (MT4 [3]): 1.6 nM

Compound: COC(=O)NCCCC(C)(C)CN(C[C@@H](O)[C@H](Cc1ccccc1)NC(=O)O[C@H]1CO[C@H]2OCC[C@H]21)S(=O)(=O)c1ccc(N)cc1
- IC50 (MT4 [5]): 95 nM
- IC50 (MT4 [6]): 31 nM
- Ki [4]: 0.00026 nM
- IC50 (MT4 [7]): 46 nM

Compound: CC(C)(C)NC(=O)[C@@H]1CN(Cc2cccnc2)CCN1C[C@@H](O)C[C@@H](Cc1ccccc1)C(=O)N[C@H]1c2ccccc2C[C@H]1O
- IC50 (MT4 [1]): 440 nM
- IC50 (MT4 [2]): 330 nM
- IC50 (MT4 [3]): 50 nM

Compound: Cc1c(O)cccc1C(=O)N[C@@H](CSc1ccccc1)[C@H](O)CN1C[C@H]2CCCC[C@H]2C[C@H]1C(=O)NC(C)(C)C
- IC50 (MT4 [1]): > 1000 nM
- IC50 (MT4 [2]): 450 nM
- IC50 (MT4 [3]): 320 nM
